The test system of one experiment is Enterobacter sp. The experiment can be described thus: Antibacterial activity against Enterobacter sp. J 14365/ 08 after 24 to 48 hrs by broth microdilution method. In kind it is functional, organism-based.
In a further experiment the test system is Pseudomonas aeruginosa. The experiment can be described thus: Antibacterial activity against Pseudomonas aeruginosa CCM 1961 after 24 to 48 hrs by broth microdilution method. In kind it is functional, organism-based. The method, boiled down: (§1)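 Strains subcultured on Mueller-Hinton agar at 35 °C and passaged onto MHA before testing. Inoculum suspended in sterile 0.85% saline and adjusted to 0.5 McFarland (1.5×10^8 CFU/mL). Compounds in DMSO (final ≤1% v/v) in Mueller-Hinton broth at pH 7.0, with medium and DMSO-alone controls. Static incubation at 35 °C; MIC taken as 95% growth inhibition versus control at 24 and 48 h.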

Experiment [1] concerns Mycobacterium avium. The experiment can be described thus: Antimycobacterial activity against Mycobacterium avium CNCTC My 80/72 after 14 days by microdilution method. It is filed as functional. The conditions noted are these: CNCTC My 80/72, 336 h. The method, boiled down:
(§2)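 Compounds in DMSO were diluted in Šula's semisynthetic medium, pH 5.5, to final 200–3.125 μg/mL, with DMSO at most 1% (v/v). Mycobacteria were added as a suspension in isotonic saline and grown at 37 °C. MIC was read visually after 14 days as the lowest concentration inhibiting growth.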

The test system of experiment [2] is Staphylococcus aureus. The experiment can be described thus: Antibacterial activity against Staphylococcus aureus CCM 4516/08 after 24 to 48 hrs by broth microdilution method. It is filed as functional, organism-based. The gist of the method:
as §1

Experiment [3] has as its system Staphylococcus aureus. The experiment can be described thus: Antibacterial activity against methicillin-resistant Staphylococcus aureus H 5996/08 after 24 to 48 hrs by broth microdilution method. In kind it is functional, organism-based. The gist of the method: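 Strains were subcultured on Mueller-Hinton agar at 35 °C, and the inoculum was suspended in 0.85% saline to 0.5 McFarland (1.5×10^8 CFU/mL). Microdilution was done in Mueller-Hinton broth, pH 7.0, with final DMSO at most 1% (v/v). MIC, set at 95% growth inhibition versus control, was read after 24 and 48 h of static incubation at 35 °C.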

Experiment [4] has as its system Klebsiella pneumoniae. The experiment can be described thus: Antibacterial activity against ESBL-positive Klebsiella pneumoniae J 14368/08 after 24 to 48 hrs by broth microdilution method. In kind it is functional, organism-based.
For another experiment, the system named is Escherichia coli. The experiment can be described thus: Antibacterial activity against Escherichia coli CCM 4517 after 24 to 48 hrs by broth microdilution method. It is filed as functional, organism-based. The gist of the method:
as §1

In experiment [5] the test system is Mycobacterium tuberculosis. The experiment can be described thus: Antimycobacterial activity against Mycobacterium tuberculosis H37Rv CNCTC My 331/88 after 14 days by microdilution method. In kind it is functional. Particulars: H37Rv CNCTC My 331/88, 336 h. The method, boiled down:
as §2

Experiment [6] relates to Klebsiella pneumoniae. The experiment can be described thus: Antibacterial activity against Klebsiella pneumoniae D11750/08 after 24 to 48 hrs by broth microdilution method. It is filed as functional, organism-based.
Experiment [7] has as its system Mycobacterium avium. The experiment can be described thus: Antimycobacterial activity against Mycobacterium avium CNCTC My 152/73 after 14 days by microdilution method. It is filed as functional. The conditions noted are these: CNCTC My 152/73, 336 h. The method, boiled down:
as §2

In experiment [8] the test system is Staphylococcus epidermidis. The experiment can be described thus: Antibacterial activity against Staphylococcus epidermidis H 6966/08 after 24 to 48 hrs by broth microdilution method. In kind it is functional, organism-based.
Another experiment concerns Mycobacterium kansasii. The experiment can be described thus: Antimycobacterial activity against Mycobacterium kansasii CNCTC My 235/80 after 6 days by microdilution method. It is filed as functional. Particulars: CNCTC My 235/80, 144 h. The method, boiled down: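 Compounds were dissolved in DMSO and diluted in Šula's semisynthetic medium at pH 5.5, at final concentrations of 200 to 3.125 μg/mL in twofold steps; DMSO stayed ≤1% v/v. The strain was added as a suspension in isotonic saline and incubated at 37 °C. Growth was read visually after 6 days; MIC is the lowest concentration that inhibited growth. Pyrazinamide served as standard.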

In brackets after ≈: the same amount, converted by molar mass. Activity calls are given as the source filed them. The calls are words filed in the database; no cut-off is given here.

Consider `CCN(CC)c1nc(C(N)=O)cnc1C#N`, for which the result in the experiment with Enterobacter sp., in the experiment with Pseudomonas aeruginosa, in the experiment on Staphylococcus aureus [2], in the experiment on Staphylococcus aureus [3], in the experiment with Klebsiella pneumoniae [4] and in the experiment with Escherichia coli was inactive. In addition, the outcome (with Klebsiella pneumoniae [6]; in experiment [8]) was inactive. Moreover, the MIC (with Mycobacterium avium [1]; in experiment [5]; with Mycobacterium avium [7]; with Mycobacterium kansasii) was over 200 mg/L throughout.

As to `CNc1nc(C(N)=O)cnc1C#N`, the outcome in the experiment on Enterobacter sp., in the experiment with Pseudomonas aeruginosa, in the experiment with Staphylococcus aureus [2], in the experiment with Staphylococcus aureus [3], in the experiment with Klebsiella pneumoniae [4] and in the experiment on Escherichia coli was inactive. Moreover, the result (in the experiment with Klebsiella pneumoniae [6]; in experiment [8]) was inactive. The MIC in the experiment on Mycobacterium avium [1] is over 200 mg/L; in experiment [5], 200 mg/L (≈ 1130 µM); against Mycobacterium avium [7] it was over 200 mg/L; in the experiment on Mycobacterium kansasii it was over 200 mg/L.

As for `CCCCCCNc1nc(C(N)=O)cnc1C#N`, the result in the experiment with Enterobacter sp., with Pseudomonas aeruginosa, with Staphylococcus aureus [2], with Staphylococcus aureus [3], in the experiment with Klebsiella pneumoniae [4] and in the experiment on Escherichia coli was inactive. The outcome (in the experiment on Klebsiella pneumoniae [6]; in experiment [8]) was inactive. For the same compound, the minimum inhibitory concentration (MIC) in the experiment with Mycobacterium avium [1] is over 200 mg/L; in experiment [5], 12.5 mg/L (≈ 50.5 µM); with Mycobacterium avium [7] it was over 200 mg/L; against Mycobacterium kansasii, over 200 mg/L.

Turning to `N#Cc1ncc(C(N)=O)nc1NC1CCCCCC1`, the outcome in the experiment with Enterobacter sp., in the experiment on Pseudomonas aeruginosa, in the experiment with Staphylococcus aureus [2], with Staphylococcus aureus [3], in the experiment on Klebsiella pneumoniae [4] and in the experiment on Escherichia coli was inactive. Further, the outcome (in the experiment on Klebsiella pneumoniae [6]; in experiment [8]) was inactive. For the same compound, the MIC (in the experiment with Mycobacterium avium [1]; in [5]; against Mycobacterium avium [7]; in the experiment on Mycobacterium kansasii) was over 200 mg/L each time.

Take `N#Cc1ncc(C(N)=O)nc1NC1CCCC1`: the outcome in the experiment on Enterobacter sp., in the experiment with Pseudomonas aeruginosa, with Staphylococcus aureus [2], in the experiment with Staphylococcus aureus [3], in the experiment on Klebsiella pneumoniae [4] and in the experiment on Escherichia coli was inactive. Besides, the outcome (in the experiment on Klebsiella pneumoniae [6]; in [8]) was inactive. Besides, the MIC (in the experiment on Mycobacterium avium [1]; in experiment [5]; against Mycobacterium avium [7]; in the experiment with Mycobacterium kansasii) was over 200 mg/L each time.

With `CN1CCN(c2nc(C(N)=O)cnc2C#N)CC1`, the outcome with Enterobacter sp., in the experiment with Pseudomonas aeruginosa, in the experiment on Staphylococcus aureus [2], with Staphylococcus aureus [3], in the experiment on Klebsiella pneumoniae [4] and with Escherichia coli was inactive. Further, the result (in the experiment with Klebsiella pneumoniae [6]; in experiment [8]) was inactive. Besides, the MIC (in the experiment on Mycobacterium avium [1]; in experiment [5]; in the experiment with Mycobacterium avium [7]; against Mycobacterium kansasii) was over 200 mg/L throughout.

For the compound `N#Cc1ncc(C(N)=O)nc1NC1CCCCC1`, the outcome in the experiment with Enterobacter sp., in the experiment with Pseudomonas aeruginosa, in the experiment with Staphylococcus aureus [2], with Staphylococcus aureus [3], with Klebsiella pneumoniae [4] and with Escherichia coli was inactive. In addition, the outcome (in the experiment on Klebsiella pneumoniae [6]; in experiment [8]) was inactive. Further, the MIC (with Mycobacterium avium [1]; in [5]; with Mycobacterium avium [7]; in the experiment on Mycobacterium kansasii) was over 200 mg/L in each case.

On to `CCCCCCCCNc1nc(C(N)=O)cnc1C#N`, for which the outcome with Enterobacter sp., in the experiment on Pseudomonas aeruginosa, with Staphylococcus aureus [2], with Staphylococcus aureus [3], with Klebsiella pneumoniae [4] and in the experiment on Escherichia coli was inactive. Moreover, the outcome (in the experiment with Klebsiella pneumoniae [6]; in experiment [8]) was inactive. In addition, the MIC (with Mycobacterium avium [1]; in [5]; against Mycobacterium avium [7]; with Mycobacterium kansasii) was over 200 mg/L each time.

Turning to `CCNc1nc(C(N)=O)cnc1C#N`, the result in the experiment on Enterobacter sp., with Pseudomonas aeruginosa, in the experiment on Staphylococcus aureus [2], with Staphylococcus aureus [3], with Klebsiella pneumoniae [4] and in the experiment on Escherichia coli was inactive. The outcome (in the experiment with Klebsiella pneumoniae [6]; in experiment [8]) was inactive. Also, the MIC with Mycobacterium avium [1] is over 200 mg/L; in [5], 100 mg/L (≈ 523 µM); against Mycobacterium avium [7], over 200 mg/L; with Mycobacterium kansasii it was over 200 mg/L.

Consider `CCCNc1nc(C(N)=O)cnc1C#N`, for which the outcome in the experiment with Enterobacter sp., in the experiment on Pseudomonas aeruginosa, in the experiment with Staphylococcus aureus [2], with Staphylococcus aureus [3], with Klebsiella pneumoniae [4] and in the experiment with Escherichia coli was inactive. For the same compound, the result (in the experiment on Klebsiella pneumoniae [6]; in [8]) was inactive. The MIC was over 200 mg/L against Mycobacterium avium [1], 50 mg/L (≈ 244 µM) in experiment [5], over 200 mg/L in the experiment with Mycobacterium avium [7] and over 200 mg/L against Mycobacterium kansasii.

Take `CCCCNc1nc(C(N)=O)cnc1C#N`: the result with Enterobacter sp., in the experiment with Pseudomonas aeruginosa, with Staphylococcus aureus [2], in the experiment on Staphylococcus aureus [3], with Klebsiella pneumoniae [4] and in the experiment with Escherichia coli was inactive. Further, the outcome (in the experiment with Klebsiella pneumoniae [6]; in [8]) was inactive. Also, the MIC (against Mycobacterium avium [1]; in experiment [5]; against Mycobacterium avium [7]; in the experiment with Mycobacterium kansasii) was over 200 mg/L each time.

As for `N#Cc1ncc(C(N)=O)nc1N1CCOCC1`, the result with Enterobacter sp., with Pseudomonas aeruginosa, in the experiment on Staphylococcus aureus [2], in the experiment on Staphylococcus aureus [3], with Klebsiella pneumoniae [4] and with Escherichia coli was inactive. The outcome (in the experiment on Klebsiella pneumoniae [6]; in experiment [8]) was inactive. The MIC (in the experiment on Mycobacterium avium [1]; in experiment [5]; in the experiment with Mycobacterium avium [7]; against Mycobacterium kansasii) was over 200 mg/L each time.

For `NC(=O)c1cnccn1` [PYRAZINAMIDE], the MIC in the experiment on Mycobacterium avium [1] was over 200 mg/L; in [5], 12.5 mg/L (≈ 102 µM); with Mycobacterium avium [7] it was over 200 mg/L; against Mycobacterium kansasii it was over 200 mg/L.

As for `CCCCCCCNc1nc(C(N)=O)cnc1C#N`, the result with Enterobacter sp., in the experiment with Pseudomonas aeruginosa, with Staphylococcus aureus [2], with Staphylococcus aureus [3], in the experiment on Klebsiella pneumoniae [4] and in the experiment on Escherichia coli was inactive. The outcome (in the experiment on Klebsiella pneumoniae [6]; in experiment [8]) was inactive. Besides, the MIC stood at 100 mg/L (≈ 383 µM) against Mycobacterium avium [1], 12.5 mg/L (≈ 47.8 µM) in experiment [5], 100 mg/L (≈ 383 µM) against Mycobacterium avium [7] and 100 mg/L (≈ 383 µM) against Mycobacterium kansasii.
